Activity calls are given as the source filed them. The rule behind the calls is not given here.
Experiments:
Cavia porcellus [1] = assay: Bronchodilator activity in guinea pig assessed as protection against histamine aerosol-induced bronchoconstriction at 100 mg/kg, ip treated for 15 mins prior to histamine aerosol-challenge measured after 5 mins relative to control; assay type: functional; conditions: route intraperitoneal
In short: (§1)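 Guinea pigs in groups of eight; a control group of eight is first confirmed to collapse. Compound given ip 15 min or orally 30 min before exposure to 0.04% aqueous histamine aerosol for 5 min. Percent protection = 100 × animals not collapsing during the 5-min exposure / total animals. Significance by chi-square with Yates correction against 66 control animals.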

Cavia porcellus [2] = assay: Bronchodilator activity in guinea pig assessed as protection against histamine aerosol-induced bronchoconstriction at 50 mg/kg, ip treated for 15 mins prior to histamine aerosol-challenge measured after 5 mins relative to control; assay type: functional; conditions: route intraperitoneal
[3] = Bronchodilator activity in guinea pig trachea assessed as relaxation of tracheal smooth muscle at 0.05 to 0.5 ug/ml after 15 mins relative to aminophylline; assay type: functional, Cavia porcellus
In short: (§2)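 Guinea pig trachea cut into rings tied as a chain, in Krebs-Henseleit at 37 °C aerated with 5% CO2/95% O2, resting load 0.2–0.5 g, tone recorded isometrically after stabilization. Sodium salts in water, up to 5 µg/mL, 15-min exposure. Potency estimated against aminophylline by a three- or four-point assay from concentration–relaxation plots, one preparation per agent.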

Cavia porcellus [4] = assay: Bronchodilator activity in trachea and jugular vein cannulated guinea pig assessed as inhibition of histamine-induced response at 25 mg/kg, iv after 5 mins relative to control; assay type: functional
In short: (§3)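 Cannulated guinea pigs given histamine phosphate 10 µg/kg iv in buffered saline. Test agent given 5 min later as the sodium salt in water via jugular cannula, one dose per animal, then histamine repeated 5 min after dosing. Percent inhibition = maximum pulmonary resistance after the agent versus before it.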

Cavia porcellus [5] = assay: Bronchodilator activity in trachea and jugular vein cannulated guinea pig assessed as inhibition of histamine-induced response at 12.5 mg/kg, iv after 5 mins relative to control; assay type: functional; in short: as §3
[6] = (§4) Bronchodilator activity in guinea pig trachea assessed as relaxation of tracheal smooth muscle at 0.5 to 5 ug/ml after 15 mins relative to aminophylline; assay type: functional, Cavia porcellus; in short: as §2
[7] = Bronchodilator activity in guinea pig trachea assessed as relaxation of tracheal smooth muscle at 0.125 to 0.5 ug/ml after 15 mins relative to aminophylline; assay type: functional, Cavia porcellus; in short: as §2
Cavia porcellus [8] = assay: Toxicity in trachea and jugular vein cannulated histamine-induced guinea pig assessed as severe airway constriction at 25 mg/kg, iv; assay type: organism-based; parameters: dose 25 mg/kg, route intravenous; conditions: in vivo
In short: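 Guinea pigs cannulated in the jugular vein dosed iv with the sodium salt in water. Animals showing severe airway constriction after dosing were recorded and received no histamine challenge.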

Cavia porcellus [9] = assay: Bronchodilator activity in guinea pig assessed as protection against histamine aerosol-induced bronchoconstriction at 200 mg/kg, po treated for 30 mins prior to histamine aerosol-challenge measured after 5 mins; assay type: functional, organism-based; parameters: dose 200 mg/kg; in short: as §1
Cavia porcellus [10] = assay: Bronchodilator activity in guinea pig assessed as protection against histamine aerosol-induced bronchoconstriction at 90 mg/kg, ip treated for 15 mins prior to histamine aerosol-challenge measured after 5 mins relative to control; assay type: functional; conditions: route intraperitoneal; in short: as §1
[11] = Bronchodilator activity in guinea pig trachea assessed as relaxation of tracheal smooth muscle at 0.005 to 5 ug/ml after 15 mins relative to aminophylline; assay type: functional, Cavia porcellus; in short: as §2
Cavia porcellus [12] = assay: Bronchodilator activity in trachea and jugular vein cannulated guinea pig assessed as inhibition of histamine-induced response at 6.25 mg/kg, iv after 5 mins relative to control; assay type: functional; in short: as §3
Cavia porcellus [13] = assay: Bronchodilator activity in guinea pig assessed as protection against histamine aerosol-induced bronchoconstriction at 75 mg/kg, ip treated for 15 mins prior to histamine aerosol-challenge measured after 5 mins relative to control; assay type: functional; conditions: route intraperitoneal
Cavia porcellus [14] = assay: Bronchodilator activity in trachea and jugular vein cannulated guinea pig assessed as inhibition of histamine-induced response at 3.175 mg/kg, iv after 5 mins relative to control; assay type: functional; in short: as §3
Cavia porcellus [15] = species: Cavia porcellus; assay: as §4; assay type: functional; in short: as §2
Cavia porcellus [16] = assay: Bronchodilator activity in guinea pig assessed as protection against histamine aerosol-induced bronchoconstriction at 90 mg/kg, po treated for 30 mins prior to histamine aerosol-challenge measured after 5 mins; assay type: functional, organism-based; parameters: dose 90 mg/kg; in short: as §1

Row | Structure (SMILES) | Activity (Cavia porcellus [1]) [%] | other results
1 | CC(C)Oc1ccc2ccc3ccc(C(=O)O)cc3c(=O)c2c1 | 62.5 | 
2 | CC(C)Oc1ccc2c(c1)C(=O)c1cc(C(=O)O)ccc1CC2 |  | Activity (Cavia porcellus [2]): 0%
3 | O=C(O)c1ccc2c(c1)C(=O)c1cc(O)ccc1CC2 | 12.5 | 
4 | O=C(O)c1ccc2c(=O)c3cccc(F)c3ccc2c1 [listing 1 of 2 here] | 25 | 
5 | Cc1ccc2c(c1)C(=O)c1ccc(C(=O)O)cc1CC2 | 62.5 | 
6 | O=C(O)c1ccc2c(c1)CCc1c(F)cccc1C2=O | 75 | 
7 | N#Cc1ccc2c(c1)C(=O)c1cc(C(=O)[O-])ccc1CC2.[Na+] |  | fold change (FC) [3]: 5
8 | O=C(O)c1ccc2c(=O)c3cccc(F)c3ccc2c1 [listing 2 of 2 here] |  | inhibition in vivo at 25 mg/kg (Cavia porcellus [4]): 43%; inhibition in vivo at 12.5 mg/kg (Cavia porcellus [5]): 22%
9 | O=C(O)c1ccc2c(c1)C(=O)c1ccccc1CC2 | 0 | 
10 | CC(=O)c1ccc2c(c1)C(=O)c1cc(C(=O)O)ccc1CC2 | 62.5 | 
11 | CC(C)Oc1ccc2c(c1)C(=O)c1cc(C(=O)[O-])ccc1CC2.[Na+] |  | fold change (FC) [3]: 0.5
12 | CC(=O)c1ccc2c(c1)C(=O)c1ccc(C(=O)O)cc1CC2 | 25 | 
13 | O=C(O)c1ccc2c(c1)CCc1c(Cl)cccc1C2=O [listing 1 of 2 here] | 75 | 
14 | O=C(O)c1ccc2c(c1)CCc1cc(Br)ccc1C2=O | 25 | 
15 | CC(=O)c1ccc2c(c1)C(=O)c1cc(C(=O)[O-])ccc1CC2.[Na+] |  | fold change (FC) [3]: <1
16 | CC(C)c1ccc2c(c1)C(=O)c1ccc(C(=O)O)cc1CC2 | 62.5 | 
17 | O=C(O)c1ccc2ccc3ccc(Cl)cc3c(=O)c2c1 | 0 | 
18 | O=C([O-])c1ccc2c(c1)C(=O)c1ccccc1CC2.[Na+] |  | fold change (FC) [3]: 7
19 | Cc1cc(C)c2c(c1)C(=O)c1cc(C(=O)O)ccc1CC2 | 37.5 | 
20 | N#Cc1ccc2c(c1)CCc1ccc(C(=O)O)cc1C2=O | 12.5 | 
21 | CC(C)Oc1ccc2c(c1)C(=O)c1ccc(C(=O)O)cc1CC2 | 50 | 
22 | O=C([O-])c1ccc2c(c1)CCc1ccc(Br)cc1C2=O.[Na+] |  | fold change (FC) [6]: 7

Row | Structure (SMILES) | Activity (Cavia porcellus [1]) [%] | other results
23 | O=C(O)c1cccc2c1CCc1ccccc1C2=O | 0 | 
24 | O=C(O)c1ccc2ccc3ccc(Br)cc3c(=O)c2c1 | 12.5 | 
25 | Cc1ccc2c(c1)CCc1cc(C(=O)O)ccc1C2=O | 12.5 | 
26 | O=C(O)c1ccc2c(=O)c3ccccc3ccc2c1 | 0 | 
27 | O=C([O-])c1ccc2c(c1)C(=O)c1cc(Br)ccc1CC2.[Na+] |  | inhibition in vivo at 25 mg/kg (Cavia porcellus [4]): 61%; fold change (FC) [7]: 10; inhibition in vivo at 12.5 mg/kg (Cavia porcellus [5]): 0%
28 | O=C([O-])c1ccc2c(c1)CCc1c(Cl)cccc1C2=O.[Na+] |  | inhibition in vivo at 12.5 mg/kg (Cavia porcellus [5]): 76%; Activity (Cavia porcellus [8]): Toxic
29 | COc1ccc2c(c1)C(=O)c1ccc(C(=O)O)cc1CC2 [listing 1 of 2 here] | 50 | 
30 | O=C(O)c1ccc2c(=O)c3cc(Cl)cc(Cl)c3ccc2c1 | 0 | 
31 | O=C(O)c1ccc2c(c1)C(=O)c1cc(Br)ccc1CC2 | 62.5 | 
32 | CC(C)c1ccc2c(c1)C(=O)c1cc(C(=O)O)ccc1CC2 | 25 | 
33 | O=C(O)c1ccc2c(c1)CCc1ccc(Br)cc1C2=O | 50 | 
34 | COc1ccc2c(c1)C(=O)c1ccc(C(=O)O)cc1CC2 [listing 2 of 2 here] |  | inhibition in vivo at 25 mg/kg (Cavia porcellus [4]): 68%; inhibition in vivo at 12.5 mg/kg (Cavia porcellus [5]): 13%
35 | CC(=O)c1ccc2ccc3ccc(C(=O)O)cc3c(=O)c2c1 | 37.5 | 
36 | O=C(O)c1ccc2c(c1)CCc1c(Cl)cccc1C2=O [listing 2 of 2 here] |  | Activity (Cavia porcellus [9]): inactive
37 | COc1ccc2c(c1)CCc1cc(C(=O)O)ccc1C2=O [listing 1 of 2 here] | 37.5 | 
38 | O=C(O)c1ccc2c(c1)CCc1c(Br)cccc1C2=O [listing 1 of 2 here] |  | Activity (Cavia porcellus [10]): 75%
39 | O=C([O-])c1ccc2c(c1)C(=O)c1cc(Cl)ccc1CC2.[Na+] |  | fold change (FC) [11]: 25
40 | O=C(O)c1ccc2c(c1)CCc1c(Br)cccc1C2=O [listing 2 of 2 here] |  | inhibition in vivo at 25 mg/kg (Cavia porcellus [4]): 77%; inhibition in vivo at 12.5 mg/kg (Cavia porcellus [5]): 46%; inhibition in vivo at 6.25 mg/kg (Cavia porcellus [12]): 0%
41 | O=C(O)c1ccc2c(c1)C(=O)c1ccc(Cl)cc1CC2 | 25 | 
42 | O=C([O-])c1ccc2c(c1)CCc1ccc(Cl)cc1C2=O.[Na+] |  | inhibition in vivo at 12.5 mg/kg (Cavia porcellus [5]): 24%; Activity (Cavia porcellus [8]): Toxic; inhibition in vivo at 6.25 mg/kg (Cavia porcellus [12]): 0%
43 | CC(C)c1ccc2c(c1)C(=O)c1cc(C(=O)[O-])ccc1CC2.[Na+] |  | fold change (FC) [6]: 5
44 | Cn1c(=O)c2[nH]cnc2n(C)c1=O.Cn1c(=O)c2[nH]cnc2n(C)c1=O.NCCN [AMINOPHYLLINE] | 75 | Activity (Cavia porcellus [2]): 25%; Activity (Cavia porcellus [13]): 50%

Row | Structure (SMILES) | Activity (Cavia porcellus [1]) [%] | other results
45 | CC(C)c1ccc2c(c1)C(=O)c1ccc(C(=O)[O-])cc1CC2.[Na+] |  | fold change (FC) [7]: 10
46 | O=C(O)c1ccc2c(c1)C(=O)c1ccc(Br)cc1CC2 | 0 | 
47 | O=C(O)c1cc2ccccc2c(=O)c2ccccc12 | 0 | 
48 | N#Cc1ccc2c(c1)C(=O)c1cc(C(=O)O)ccc1CC2 | 0 | 
49 | O=C(O)c1ccc2c(c1)CCc1ccc(Cl)cc1C2=O | 0 | 
50 | Cc1cccc2c1CCc1cc(C(=O)O)ccc1C2=O [listing 1 of 2 here] |  | inhibition in vivo at 25 mg/kg (Cavia porcellus [4]): 0%; inhibition in vivo at 3.175 mg/kg (Cavia porcellus [14]): 0%; inhibition in vivo at 12.5 mg/kg (Cavia porcellus [5]): 0%; inhibition in vivo at 6.25 mg/kg (Cavia porcellus [12]): 0%
51 | O=C(O)c1ccc2c(c1)CCc1c(Cl)cc(Cl)cc1C2=O | 50 | 
52 | O=C([O-])c1ccc2c(c1)CCc1c(Cl)cc(Cl)cc1C2=O.[Na+] |  | inhibition in vivo at 12.5 mg/kg (Cavia porcellus [5]): 53%; Activity (Cavia porcellus [8]): Toxic
53 | O=C(O)c1ccc2c(c1)CCc1ccccc1C2=O [listing 1 of 3 here] | 62.5 | 
54 | O=C(O)c1ccc2c(=O)c3cccc(Br)c3ccc2c1 | 25 | 
55 | O=C(O)c1ccc2c(c1)CCc1ccccc1C2=O [listing 2 of 3 here] |  | Activity (Cavia porcellus [15]): inactive
56 | O=C(O)c1ccc2c(c1)C(=O)c1cccc(Br)c1CC2 | 0 | 
57 | Cc1ccc2c(c1)CCc1cc(C(=O)[O-])ccc1C2=O.[Na+] |  | inhibition in vivo at 12.5 mg/kg (Cavia porcellus [5]): 0%; Activity (Cavia porcellus [8]): Toxic
58 | Cc1cccc2c1CCc1cc(C(=O)O)ccc1C2=O [listing 2 of 2 here] | 87.5 | 
59 | COc1ccc2c(c1)CCc1cc(C(=O)O)ccc1C2=O [listing 2 of 2 here] |  | inhibition in vivo at 25 mg/kg (Cavia porcellus [4]): 20%
60 | O=C(O)c1cccc2c(=O)c3ccccc3ccc12 | 12.5 | 
61 | O=C(O)c1ccc2ccc3ccc(C(=O)O)cc3c(=O)c2c1 | 25 | 
62 | COc1ccc2c(c1)C(=O)c1cc(C(=O)O)ccc1CC2 | 50 | 
63 | O=C(O)c1ccc2c(c1)CCc1ccccc1C2=O [listing 3 of 3 here] |  | inhibition in vivo at 25 mg/kg (Cavia porcellus [4]): 11%; inhibition in vivo at 12.5 mg/kg (Cavia porcellus [5]): 0%
64 | O=C(O)c1ccc2c(c1)C(=O)c1cc(Cl)ccc1CC2 | 25 | 
65 | CC(C)c1cccc2c1CCc1cc(C(=O)O)ccc1C2=O | 25 | Activity (Cavia porcellus [16]): inactive
66 | O=C(O)c1ccc2ccc3ccccc3c(=O)c2c1 | 62.5 | 
